ChEMBL document CHEMBL4038349, “Synthesis and Evaluation of Asymmetric Acyclic Nucleoside Bisphosphonates as Inhibitors of Plasmodium falciparum and Human Hypoxanthine-Guanine-(Xanthine) Phosphoribosyltransferase” (J Med Chem, 2017)
Activity calls are given as the source filed them. The calls are words filed in the database; no cut-off is given here.

Experiments:
Plasmodium falciparum [1] = assay: Antimalarial activity against Plasmodium falciparum D6 infected in type O+ human RBC assessed as reduction in [3H]hypoxanthine incorporation preincubated for 48 hrs followed by [3H]hypoxanthine addition measured after 96 hrs; type: functional
How it was run: (§1)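 Ring-stage synchronized cultures (>90% early trophozoite, D-sorbitol) at 0.5% parasitemia, 2% hematocrit in hypoxanthine-free RPMI-1640-LPLF with 10% human plasma, 37°C under 5% O2/5% CO2/90% N2. Ten 2-fold serial dilutions of prodrug for 96 h. [3H]-hypoxanthine (0.2 μCi/well) added at ~48 h. IC50 from non-linear regression of incorporation versus log concentration. Mean (±SD) of at least two independent experiments.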

Plasmodium falciparum [2] = assay: Antimalarial activity against chloroquine and pyrimethamine-resistant Plasmodium falciparum W2 infected in type O+ human RBC assessed as reduction in [3H]hypoxanthine incorporation preincubated for 48 hrs followed by [3H]hypoxanthine addition measured after 96 hrs; type: functional; how it was run: as §1
[3] = Cytotoxicity against human A549 cells after 4 days by Coulter counting method; type: cell-based
How it was run: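 Human lung carcinoma A549 cells seeded at 7500 cells/well, compounds added next day in serial dilutions; 4 days at 37°C, then cells trypsinized and counted. CC50 = concentration giving 50% inhibition of proliferation versus no-compound control, derived by extrapolation assuming semi-log dose-response.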

[4] = Selectivity index, ratio of CC50 for human A549 cells to IC50 for Plasmodium falciparum D6; type: toxicity; settings: read-out: Ratio CC50/IC50
How it was run: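 Ratio CC50/IC50. CC50: A549 cells, 4-day proliferation, Coulter counting. IC50: Pf D6 ring-stage cultures, 0.5% parasitemia, 2% hematocrit, hypoxanthine-free medium, ten 2-fold dilutions of phosphoramidate prodrugs for 96 h; [3H]-hypoxanthine added at ~48 h; IC50 by non-linear regression; at least two independent experiments, mean ±SD.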

[5] = target: T1, Hypoxanthine-guanine phosphoribosyltransferase (Homo sapiens, UniProt P00492); assay: Inhibition of human HGPRT using PRib-PP as the substrate by spectrophotometric method
T1 sequence (P00492 whole entry): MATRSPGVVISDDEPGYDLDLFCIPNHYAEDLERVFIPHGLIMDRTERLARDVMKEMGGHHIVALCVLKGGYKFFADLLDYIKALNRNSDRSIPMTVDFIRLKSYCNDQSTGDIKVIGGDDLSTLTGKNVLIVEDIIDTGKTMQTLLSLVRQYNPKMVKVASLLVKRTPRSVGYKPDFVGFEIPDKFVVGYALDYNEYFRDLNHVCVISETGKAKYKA
How it was run: (§2)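 Enzyme assays in 0.1 M Tris-HCl, 10 mM MgCl2, pH 7.4. Guanine fixed at 49 µM as non-variable substrate; PRib-PP varied 20-1400 µM at fixed inhibitor concentration; Hanes' plots. Ki from Km(app) = Km[1+[I]/Ki], assuming competitive inhibition; for Ki <2 µM, Km(app) measured at three inhibitor concentrations.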

[6] = Inhibition of Plasmodium falciparum HGPRT using PRib-PP as the substrate by spectrophotometric method; how it was run: as §2
Plasmodium falciparum [7] = assay: Inhibition of Plasmodium falciparum HGPRT using PRib-PP as the substrate at 33 uM by spectrophotometric method
Plasmodium falciparum [8] = assay: Inhibition of Plasmodium falciparum HGPRT using PRib-PP as the substrate at 50 uM by spectrophotometric method

SMILES | CC50 at 96 h [3] | Ki [5] | Ki [6] | other results
CCOC(=O)[C@H](Cc1ccccc1)NP(=O)(CCOCC(COCP(=O)(N[C@@H](Cc1ccccc1)C(=O)OCC)N[C@@H](Cc1ccccc1)C(=O)OCC)Cn1c(Br)nc2c(=O)[nH]c(N)nc21)N[C@@H](Cc1ccccc1)C(=O)OCC (stereo not given in full) | 151 µM | – | – | IC50 (Plasmodium falciparum [1]): 5.6 µM; IC50 (Plasmodium falciparum [2]): 8.3 µM; selectivity ratio [4]: 27
CCOC(=O)[C@H](Cc1ccccc1)NP(=O)(CCOCC(COCP(=O)(N[C@@H](Cc1ccccc1)C(=O)OCC)N[C@@H](Cc1ccccc1)C(=O)OCC)Cn1cnc2c(=O)[nH]c(N)nc21)N[C@@H](Cc1ccccc1)C(=O)OCC (stereo not given in full) | 212 µM | – | – | IC50 (Plasmodium falciparum [1]): 5.7 µM; IC50 (Plasmodium falciparum [2]): 7.4 µM; selectivity ratio [4]: 37
O=c1[nH]cnc2c1ncn2CC(COCCP(=O)(O)O)COCP(=O)(O)O (stereo not given) | – | 1.8 µM | 3 µM | –
CCOC(=O)[C@H](Cc1ccccc1)NP(=O)(CCOCC(Cn1cnc2c(=O)[nH]cnc21)OCCP(=O)(N[C@@H](Cc1ccccc1)C(=O)OCC)N[C@@H](Cc1ccccc1)C(=O)OCC)N[C@@H](Cc1ccccc1)C(=O)OCC (stereo not given in full) | – | – | – | IC50 (Plasmodium falciparum [1]): 3.6 µM; IC50 (Plasmodium falciparum [2]): 1.9 µM; selectivity ratio [4]: 25
Nc1nc2c(nc(Br)n2CC(COCCP(=O)(O)O)COCP(=O)(O)O)c(=O)[nH]1 (stereo not given) | – | 0.1 µM | 2 µM | –
CCOC(=O)[C@H](Cc1ccccc1)NP(=O)(CCOCC(COCP(=O)(N[C@@H](Cc1ccccc1)C(=O)OCC)N[C@@H](Cc1ccccc1)C(=O)OCC)Cn1cnc2c(=O)[nH]cnc21)N[C@@H](Cc1ccccc1)C(=O)OCC (stereo not given in full) | 82 µM | – | – | IC50 (Plasmodium falciparum [1]): 1.4 µM; IC50 (Plasmodium falciparum [2]): 3.2 µM; selectivity ratio [4]: 59
CCOC(=O)[C@H](Cc1ccccc1)NP(=O)(CCOCC(COCP(=O)(N[C@@H](Cc1ccccc1)C(=O)OCC)N[C@@H](Cc1ccccc1)C(=O)OCC)Cn1ccc2c(=O)[nH]c(N)nc21)N[C@@H](Cc1ccccc1)C(=O)OCC (stereo not given in full) | 106 µM | – | – | IC50 (Plasmodium falciparum [1]): 1.8 µM; IC50 (Plasmodium falciparum [2]): 6.5 µM; selectivity ratio [4]: 59
CCOC(=O)[C@H](Cc1ccccc1)NP(=O)(CCOCC(COCP(=O)(N[C@@H](Cc1ccccc1)C(=O)OCC)N[C@@H](Cc1ccccc1)C(=O)OCC)Cn1c(Br)nc2c(=O)[nH]cnc21)N[C@@H](Cc1ccccc1)C(=O)OCC (stereo not given in full) | 36 µM | – | – | –
CCOC(=O)[C@H](Cc1ccccc1)NP(=O)(CCOCC(Cn1c(Br)nc2c(=O)[nH]c(N)nc21)OCCP(=O)(N[C@@H](Cc1ccccc1)C(=O)OCC)N[C@@H](Cc1ccccc1)C(=O)OCC)N[C@@H](Cc1ccccc1)C(=O)OCC (stereo not given in full) | 188 µM | – | – | –
O=c1[nH]cnc2c1ncn2CC(COCCP(=O)(O)O)OCCP(=O)(O)O (stereo not given) | – | 0.7 µM | – | inhibition (Plasmodium falciparum [7]): inactive
O=c1[nH]cnc2c1nc(Br)n2CC(COCCP(=O)(O)O)COCP(=O)(O)O (stereo not given) | – | 2.5 µM | – | inhibition (Plasmodium falciparum [8]): inactive
Nc1nc2c(nc(Br)n2CC(COCCP(=O)(O)O)OCCP(=O)(O)O)c(=O)[nH]1 (stereo not given) | – | 0.4 µM | 0.9 µM | –
O=c1[nH]cnc2c1ccn2CC(COCCP(=O)(O)O)COCP(=O)(O)O (stereo not given) | – | 4.6 µM | 6 µM | –
Nc1nc2c(ncn2CC(COCCP(=O)(O)O)OCCP(=O)(O)O)c(=O)[nH]1 (stereo not given) | – | – | 0.5 µM | –
O=c1[nH]cnc2c1ncn2CC(COCP(=O)(O)O)COCP(=O)(O)O | – | – | 5 µM | –
Nc1nc2c(ncn2CC(COCCP(=O)(O)O)COCP(=O)(O)O)c(=O)[nH]1 (stereo not given) | – | 0.006 µM | 0.07 µM | –
Nc1nc2c(ccn2CC(COCCP(=O)(O)O)COCP(=O)(O)O)c(=O)[nH]1 (stereo not given) | – | 0.1 µM | 4 µM | –
CCOC(=O)[C@H](Cc1ccccc1)NP(=O)(CCOCC(COCP(=O)(N[C@@H](Cc1ccccc1)C(=O)OCC)N[C@@H](Cc1ccccc1)C(=O)OCC)Cn1ccc2c(=O)[nH]cnc21)N[C@@H](Cc1ccccc1)C(=O)OCC (stereo not given in full) | 20 µM | – | – | –
